This note sets out measurements from ChEMBL document CHEMBL3576806, “Design and synthesis of novel arctigenin analogues for the amelioration of metabolic disorders” (ACS Med Chem Lett, 2015).

Activity calls are given as the source filed them. No cut-off for these calls is given here.

Data set [1] in a line: Tmax in ob/ob mouse at 50 mg/kg, ip measured after 0.5 to 24 hrs. The format is ADME, organism-based. The following applies: in vivo.
For data set [2], the system named is Mus musculus. The experiment in a line: Antidiabetic activity in ob/ob mouse assessed as reduction in NEFA levels at 50 mg/kg, ip bid for 23 days. Set-up: scale not given: the % may be the effect or the level left. Type of data set: functional. The method, boiled down: (§1)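 ob/ob mice given 50 mg/kg intraperitoneally or vehicle twice daily for 23 d; body weight and food intake recorded regularly, fed and fasting blood glucose measured throughout, serum triacylglycerol, cholesterol and NEFA measured at end of treatment; mean ± SEM, n = 6–8 mice, compared with vehicle group.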

Data set [3] has as its system Mus musculus. Description: Toxicity in ob/ob mouse assessed as effect on feeding behavior at 50 mg/kg, ip bid for 23 days. Type of data set: organism-based. The note with it: in vivo, 552 h. The method, boiled down: as §1
The test system of data set [4] is L6. Description: Increase in glucose uptake in rat L6 cells pre-treated with compound for 30 mins using 2-deoxy-D-[1,2-3H]glucose and measured after 2 hrs in presence of 10 uM AMPK inhibitor compound-C by liquid scintillation counting method. The format is functional, cell-based. The method, boiled down:
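L6 myotube 2-deoxyglucose uptake after compound exposure, tested with and without the AMPK inhibitor compound C; mean ± SEM, n = 3 independent experiments.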

In data set [5] the test system is Mus musculus. Description: Antidiabetic activity in ob/ob mouse assessed as reduction in body weight at 50 mg/kg, ip bid for 23 days measured on day 3. The format is functional, organism-based. Summed up:
as §1

The subject of data set [6] is L6. Description: Increase in glucose uptake in rat L6 cells at 6 uM pre-treated with compound for 30 mins using 2-deoxy-D-[1,2-3H]glucose and measured after 2 hrs […] by liquid scintillation counting method. The format is functional. Summed up: (§2)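 L6 myotubes exposed to compound for 2 h at 1.5, 3, 6, 12 or 24 μM; 2-deoxyglucose uptake expressed as fold over untreated control; 3 μM (−)-arctigenin run alongside as positive control; mean ± SEM of 3 independent experiments.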

Data set [7] concerns L6. The experiment in a line: Induction of fatty acid oxidation in rat L6 cells at 6 uM using [9,10-3H(N)]-palmitic acid incubated for 2 hrs. Type of data set: functional, cell-based. Summed up: (§3)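 Fatty acid oxidation measured in L6 myotubes after compound treatment, also with compound C to block AMPK; mean ± SEM, n = 3 independent experiments.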
The subject of data set [8] is L6. Description: Induction of depolarization of mitochondrial membrane potential in rat L6 cells incubated for 10 mins by fluorescence based assay. The format is functional, cell-based. The method, boiled down: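 L6 myotubes treated 10 min over a concentration series; mitochondrial membrane potential (Δψm) depolarization measured; mean ± SEM, n = 3 independent experiments.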

The test system of data set [9] is Mus musculus. The experiment in a line: Antidiabetic activity in ob/ob mouse assessed as effect on serum triglyceride levels at 50 mg/kg, ip bid for 23 days. The format is functional, organism-based. Summed up:
as §1

Data set [10] relates to Mus musculus. The experiment in a line: Antidiabetic activity in ob/ob mouse assessed as reduction in fed glucose levels at 50 mg/kg, ip bid for 12 days. On the set-up: scale not given: the % may be the effect or the level left. Type of data set: functional. Summed up:
as §1

The test system of data set [11] is Mus musculus. Description: Reduction in respiratory exchange ratio in ob/ob mouse at 50 mg/kg, ip measured at 6 min intervals […] at 23 degC by indirect calorimetry. Type of data set: functional, organism-based.
Data set [12] deals with L6. Description: Induction of fatty acid oxidation in rat L6 cells at 3 uM using [9,10-3H(N)]-palmitic acid incubated for 2 hrs. Type of data set: functional, cell-based. Summed up: as §3
The subject of data set [13] is Mus musculus. The experiment in a line: Antidiabetic activity in ob/ob mouse assessed as reduction in total cholesterol levels at 50 mg/kg, ip bid for 23 days. Set-up: scale not given: the % may be the effect or the level left. Type of data set: functional. The method, boiled down:
as §1

Data set [14] is described as follows: AUC (0 to t) in ob/ob mouse at 50 mg/kg, ip measured after 0.5 to 24 hrs. The format is ADME, organism-based. On the set-up: dose 50 mg/kg, time upper 24 hr, time lower 0.5 hr, route intraperitoneal. The following applies: in vivo.
Data set [15] relates to L6. The experiment in a line: Induction of fatty acid oxidation in rat L6 cells using [9,10-3H(N)]-palmitic acid incubated for 2 hrs in presence of AMPK inhibitor compound-C. Type of data set: functional, cell-based. Summed up: as §3
The test system of data set [16] is Mus musculus. Description: Antidiabetic activity in ob/ob mouse assessed as reduction in fasting blood glucose levels at 50 mg/kg, ip bid for 12 days. The format is functional. Set-up: scale not given: the % may be the effect or the level left. Summed up: as §1
Data set [17] can be described thus: Cmax in ob/ob mouse at 50 mg/kg, ip measured after 0.5 to 24 hrs. The format is ADME, organism-based. On the set-up: dose 50 mg/kg, route intraperitoneal. The following applies: in vivo.
The subject of data set [18] is L6. The experiment in a line: Ratio of glucose uptake in rat L6 cells at 6 uM after 2 hrs to glucose uptake in rat L6 cells at 6 uM after 2 hrs in presence of 3 uM (-)-arctigenin. Type of data set: functional. Summed up:
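Glucose uptake in L6 myotubes after 2 h compound exposure divided by uptake with the 3 μM (−)-arctigenin positive control run in parallel.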

The subject of data set [19] is L6. The experiment in a line: Increase in glucose uptake in rat L6 cells at 6 uM pre-treated with compound for 30 mins using 2-deoxy-D-[1,2-3H]glucose and measured after 2 hrs by liquid scintillation counting method. The format is functional. Summed up: as §2

On to `COc1ccc(CC2COC(=O)C2Cc2ccc(Cl)cc2)cc1OC` (racemic), for which the Tmax in [1] is 30 min. For the same molecule, the Activity is 10% with Mus musculus [2]; “Non-toxic” in the data set on Mus musculus [3]; 185.5% with L6 [6]; “Dose-dependent effect” in the data set with L6 [8]; 27.7% in the data set on Mus musculus [10]; 22.4% in the data set with Mus musculus [13]. The Activity with Mus musculus [16] is reported as 27.3%; in the data set on L6 [19], 173.7%. Further, the result in the data set with L6 [4], with Mus musculus [9] and with L6 [15] was inactive. Moreover, the outcome in the data set on Mus musculus [5], with L6 [7], with Mus musculus [11] and with L6 [12] was Active. The molecule further came in with an area under the curve AUC(0-t) in data set [14] of 1880 ng·h/mL. In [17], this molecule registered a Cmax of 508 ng/mL. The Ratio with L6 [18] is 0.936.
